Test results published in BindingDB's records for doi:10.1021/acs.jmedchem.7b00861 (Leiden University, 2017).
“And” between values parts separate entries of the source, which are not always exact repeats. Identical values can stand only once.

The molecules below were run against T1, Cannabinoid receptor 1 (Homo sapiens, UniProt P21554) (assay: Displacement of [3H]CP55940 from recombinant human CB1 receptor expressed in beta-galactosidase expressing CHOK1 cell membranes after 60 mins by scintillation spectrometry).
T1 sequence (P21554 whole entry): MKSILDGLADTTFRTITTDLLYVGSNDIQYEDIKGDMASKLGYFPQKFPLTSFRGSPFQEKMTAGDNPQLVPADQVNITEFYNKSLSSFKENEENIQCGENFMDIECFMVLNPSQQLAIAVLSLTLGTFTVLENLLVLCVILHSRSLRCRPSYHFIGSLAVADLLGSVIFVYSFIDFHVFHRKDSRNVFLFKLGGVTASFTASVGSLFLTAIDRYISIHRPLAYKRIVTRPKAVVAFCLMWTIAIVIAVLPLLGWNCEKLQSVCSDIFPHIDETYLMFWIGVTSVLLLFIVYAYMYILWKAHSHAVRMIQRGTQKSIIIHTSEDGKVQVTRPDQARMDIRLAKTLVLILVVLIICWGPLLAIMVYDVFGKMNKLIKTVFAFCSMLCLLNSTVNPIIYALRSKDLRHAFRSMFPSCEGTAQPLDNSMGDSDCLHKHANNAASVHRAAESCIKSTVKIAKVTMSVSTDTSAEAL

| SMILES | Ki [nM] |
| --- | --- |
| Cc1c(C(=O)N[C@@H]2CCCC[C@@H]2N(C)C)nc(-c2ccc(Cl)cc2Cl)n1-c1ccc(OS(=O)(=O)CCC(F)(F)F)cc1 | 2.5 |
| Cc1c(C(=O)NN2CCCCC2)nc(-c2ccc(Cl)cc2Cl)n1-c1ccc(OCCC(F)(F)F)cc1 | 0.794 |
| Cc1c(C(=O)NN2CCCCC2)nc(-c2ccc(Cl)cc2Cl)n1-c1ccc(OCCCC(F)(F)F)cc1 | 0.2 |
| CCCCS(=O)(=O)Oc1ccc(-n2c(-c3ccc(Cl)cc3Cl)nc(C(=O)NN3CCCCC3)c2C)cc1 | 0.126 |
| Cc1c(C(=O)NN2CCCCC2)nc(-c2ccc(Cl)cc2Cl)n1-c1ccc(OS(=O)(=O)CCCC(F)(F)F)cc1 | 0.1 |
| Cc1c(C(=O)N[C@@H]2CCCC[C@H]2O)nc(-c2ccc(Cl)cc2Cl)n1-c1ccc(OS(=O)(=O)CCC(F)(F)F)cc1 | 0.2 |
| Cc1c(C(=O)N[C@H]2CCCC[C@H]2N)nc(-c2ccc(Cl)cc2Cl)n1-c1ccc(OS(=O)(=O)CCC(F)(F)F)cc1 | 0.316 |
| Cc1c(C(=O)Nc2ccc(F)nc2)nc(-c2ccc(Cl)cc2Cl)n1-c1ccc(OS(=O)(=O)CCC(F)(F)F)cc1 | 0.1 |
| Cc1c(C(=O)Nc2ccc(C(F)(F)F)cn2)nc(-c2ccc(Cl)cc2Cl)n1-c1ccc(OS(=O)(=O)CCC(F)(F)F)cc1 | 0.126 |
| Cc1c(C(=O)NN2CCCCC2)nc(-c2ccc(Cl)cc2Cl)n1-c1ccc(OS(=O)(=O)CCC(C)(C)C)cc1 | 0.501 |
| Cc1c(C(=O)NN2CCCCC2)nc(-c2ccc(Cl)cc2Cl)n1-c1ccc(OS(=O)(=O)CCC(F)(F)F)cc1 | 0.126 |

Each molecule was assayed against T1, Cannabinoid receptor 1 (assay: Antagonist activity at recombinant human CB1 receptor expressed in HEK293 cell membranes assessed as inhibition of CP55940-induced [35S]GTPgammaS binding preincubated for 1 hr followed by CP55940 addition and subsequent incubation with [35S]GTPgammaS measured after 30 mins by scintillation spectrometry).
Method in brief: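 Antagonism was measured by [35S]GTPγS binding at 30 °C on membranes of HEK-293 cells stably expressing recombinant human CB1.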

| SMILES | IC50 |
| --- | --- |
| Cc1c(C(=O)N[C@@H]2CCCC[C@@H]2O)nc(-c2ccc(Cl)cc2Cl)n1-c1ccc(OS(=O)(=O)CCC(F)(F)F)cc1 | 1.58 nM |
| Cc1c(C(=O)N[C@@H]2CCCC[C@@H]2N(C)C)nc(-c2ccc(Cl)cc2Cl)n1-c1ccc(OS(=O)(=O)CCC(F)(F)F)cc1 | 79 nM and 83 nM |
| Cc1c(C(=O)NN2CCCCC2)nc(-c2ccc(Cl)cc2Cl)n1-c1ccc(OCCC(F)(F)F)cc1 | 5.01 nM |
| Cc1c(C(=O)N[C@H]2CCC[C@H](O)C2)nc(-c2ccc(Cl)cc2Cl)n1-c1ccc(OS(=O)(=O)CCC(F)(F)F)cc1 | 1.26 nM |
| Cc1c(C(=O)N[C@H]2CCCC[C@H]2N)nc(-c2ccc(Cl)cc2Cl)n1-c1ccc(OS(=O)(=O)CCC(F)(F)F)cc1 | 6.3 nM |
| Cc1c(C(=O)NN2CCCCC2)nc(-c2ccc(Cl)cc2Cl)n1-c1ccc(OS(=O)(=O)CCC(C)(C)C)cc1 | 2 nM |
